One assay concerns RPMI-8226. Kind of assay: Cytotoxicity against human RPMI-8226 cells assessed as reduction in cell growth incubated for 48 hrs by SRB assay. Format: functional, cell-based. An outline of the steps:
(§1)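 Cells kept in RPMI 1640 with 5% FBS and 2 mM L-glutamine at 37 °C in 5% CO2, periodically tested for Mycoplasma. After plating, cells were held 1 day without drug, and time-zero plates were read. Compounds in DMSO were added at 10^-4 to 10^-8 M (five 10-fold steps), with DMSO-only controls, for 48 h. Cells were then TCA-fixed and stained with sulforhodamine B, and absorbance was read. GI50 was derived from time-zero, control and treated absorbances; LC50 is the mean of two independent experiments.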
(In general: The SRB assay estimates cell density from bound dye.)

In assay [1] the test system is Panel NCI-60 (60 carcinoma cell lines). Kind of assay: Cytotoxicity against human Panel NCI-60 (60 carcinoma cell lines) assessed as reduction in cell growth incubated for 48 hrs by SRB assay. The format is functional, cell-based. An outline of the steps: as §1
For assay [2], the system named is A549. Put plainly: Inhibition of colony formation in human A549 cells grown under anchorage-independent soft-agar condition incubated for 9 days and subsequent media replenishment for every 3 days by crystal violet staining based light microscopy assay. Conditions: dose 10-50 µM, time 9.0 day.
Assay [3] deals with A549. Put plainly: Cytotoxicity against human A549 cells assessed as reduction in cell growth at 10 uM incubated for 36 hrs by MTT assay relative to control. The format is functional. The essentials: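 A549 cells were treated with 10 μM compound or DMSO vehicle, and growth inhibition was followed over time, with a 36 h time point.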
For orientation: Tetrazolium assays rely on reduction of a dye to a coloured formazan, in cell work by metabolically active cells.

The test system of the next assay is OVCAR-4. Put plainly: Cytotoxicity against human OVCAR-4 cells assessed as reduction in cell growth incubated for 48 hrs by SRB assay. The format is functional, cell-based. The essentials:
as §1

Assay [4] deals with A549. Kind of assay: Cytotoxicity against human A549 cells assessed as loss of cell morphological changes at 1 uM. Format: functional, cell-based. The essentials:
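A549 cells grown overnight were exposed to 1 μM compound or DMSO vehicle, and changes in cell morphology were recorded.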

Assay [5] has as its system A549. Put plainly: Induction of cellular senescence in human A549 cells assessed as increase in SA-beta-Gal accumulation in cells at 10 to 50 uM incubated for overnight by microscopic analysis. Format: functional, cell-based. Conditions: dose 10-50 µM.
In the next assay the test system is MDA-MB-468. Kind of assay: Cytotoxicity against human MDA-MB-468 cells assessed as reduction in cell growth incubated for 48 hrs by SRB assay. Format: functional, cell-based. An outline of the steps: as §1
Assay [6] deals with A549. Put plainly: Induction of cell cycle arrest in human A549 cells assessed as increase in subG1 phase accumulation incubated for 48 hrs by PI based flow cytometry. Format: functional. The essentials:
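A549 cells were exposed for 48 h, stained with propidium iodide and analysed by flow cytometry for cell cycle distribution and the sub-G1 (dead cell) fraction.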

The next assay concerns PC-3. Kind of assay: Cytotoxicity against human PC-3 cells assessed as reduction in cell growth incubated for 48 hrs by SRB assay. The format is functional, cell-based. An outline of the steps: as §1
In assay [7] the test system is A549. Put plainly: Inhibition of cell migration in human A549 cells incubated for 24 hrs by phase contrast microscopy based relative wound healing/cell migration assay to control. Format: functional. As to conditions: dose 0-50 µM. The essentials: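 Scratches were made in A549 monolayers. Cells were then grown in medium containing compound (0–50 μM) or DMSO vehicle, and wound closure was imaged by phase-contrast microscopy.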

For another assay, the system named is HCT-116. Put plainly: Cytotoxicity against human HCT-116 cells assessed as reduction in cell growth incubated for 48 hrs by SRB assay. The format is functional, cell-based. The essentials:
as §1

A further assay relates to SF-295. Put plainly: Cytotoxicity against human SF-295 cells assessed as reduction in cell growth incubated for 48 hrs by SRB assay. Format: functional, cell-based. An outline of the steps:
as §1

Assay [8] relates to A549. Put plainly: Induction of apoptosis in human A549 cells assessed as effect on caspase activation. Format: functional, cell-based.
A further assay concerns the target Coagulation factor X (Homo sapiens, UniProt P00742). Put plainly: Inhibition of human factor Xa using […] as substrate by chromogenic assay.

The source made the active and inactive calls. No cut-off for these calls is given here.

For orientation: inhibition means the change of the read-out against control, counted positive when it falls. As a reminder, the IC50 is the concentration at which inhibition is half-maximal. Low values mean greater potency in that assay, high ones weaker potency in that assay.

Coagulation factor X, sequence (P00742 41-179 limits assumed): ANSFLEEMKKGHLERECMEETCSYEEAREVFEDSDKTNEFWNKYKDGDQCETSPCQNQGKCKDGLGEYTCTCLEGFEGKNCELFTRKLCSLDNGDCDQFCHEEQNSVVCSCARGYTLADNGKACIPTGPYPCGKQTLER
Coagulation factor X, sequence (P00742 235-488 limits assumed): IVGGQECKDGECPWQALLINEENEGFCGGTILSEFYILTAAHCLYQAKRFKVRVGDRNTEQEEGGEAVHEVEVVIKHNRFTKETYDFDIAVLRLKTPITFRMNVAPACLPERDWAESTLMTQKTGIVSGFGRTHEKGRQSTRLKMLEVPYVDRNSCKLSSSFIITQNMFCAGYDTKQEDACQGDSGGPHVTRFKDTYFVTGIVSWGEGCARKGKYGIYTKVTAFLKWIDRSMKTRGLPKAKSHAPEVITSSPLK

For `O=S1(=O)N(Cc2ccccc2)[C@@H](Cc2ccccc2)[C@H](O)[C@H](O)[C@H](Cc2ccccc2)N1Cc1ccccc1`, the inhibition entry (in the assay on RPMI-8226; in [1]) was “Active” in each case.

In the case of `O=S1(=O)N(Cc2ccccc2)[C@H](Cc2ccccc2)[C@H](O)[C@H](O)[C@@H](Cc2ccccc2)N1Cc1ccccc1`, the inhibition result (in the assay with RPMI-8226; in assay [1]) was “Active” each time.

In the case of `O=S1(=O)N(Cc2ccccc2)[C@@H](Cc2ccccc2)C=C[C@H](Cc2ccccc2)N1Cc1ccccc1`, the inhibition entry in the assay on A549 [2] is “Dose-dependent effect”. Also, the inhibition at 10 µM with A549 [3] worked out at 50%. In addition, the inhibition entry in the assay on OVCAR-4, in the assay on MDA-MB-468, with PC-3, with HCT-116 and in the assay on SF-295 was “Active” in each case. The result in the assay on A549 [4], in the assay with A549 [5] and in the assay with A549 [6] was Active. Moreover, the “inhibition (INH)” value in the assay on A549 [7] was 50%. The result in the assay on A549 [8] was inactive.

In the case of `O=S1(=O)N(Cc2ccccc2)[C@@H](Cc2ccccc2)[C@@H]2O[C@@H]2[C@H](Cc2ccccc2)N1Cc1ccccc1`, the inhibition result (in the assay with RPMI-8226; in [1]) was “Active” throughout.

Compound `CC(=N)N1CCC(Oc2ccc3c(c2)C(=O)NS(=O)(=O)N3Cc2ccc3ccc(C(=N)N)cc3c2)CC1` came in with an IC50 on Coagulation factor X of 0.4 nM.
